Active and inactive are the calls of the source. The rule behind the calls is not given here.

The source of these data is ChEMBL document CHEMBL4041514, “From pyrrolidinyl-benzodioxane to pyrrolidinyl-pyridodioxanes, or from unselective antagonism to selective partial agonism at α4β2 nicotinic acetylcholine receptor” (Eur J Med Chem, 2017).

A short description of assay [1]: Displacement of [3H]epibatidine from rat cerebral cortex membrane alpha4beta2* nAChR pretreated for 5 mins followed by [3H]epibatidine addition after overnight incubation by beta counter. Put shortly:
(§1)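 Competition binding using [3H]epibatidine for rat cortex α4β2* and human α3β4 from transfected cells, and [125I]α-bungarotoxin for rat hippocampus α7*. Kd from three saturation experiments and Ki from three competition experiments. Fitted by nonlinear least squares (LIGAND) with an F test.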

Assay [2] is described as follows: Displacement of [125I]alpha-bungarotoxin from rat hippocampus membrane alpha7* nAChR pretreated for 5 mins followed by [125I]alpha-bungarotoxin addition after overnight incubation by gamma counter. The gist of the method:
as §1
Background: Displacement assays read how much labelled ligand stays bound in the presence of the test substance.

The species named for the next assay is Rattus norvegicus. Put plainly: Selectivity ratio of Ki for displacement of [125I]alpha-bungarotoxin from rat hippocampus membrane alpha7* nAChR to Ki for displacement of [3H]epibatidine from rat cerebral cortex membrane alpha4beta2* nAChR. The gist of the method:
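Ki for rat hippocampal α7* ([125I]α-bungarotoxin competition) divided by Ki for rat cortical α4β2* ([3H]epibatidine competition). Each Ki comes from three competition experiments analysed by nonlinear least squares.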

Assay [3] in a line: Selectivity ratio of Ki for displacement of [3H]epibatidine from human alpha3beta4 nAChR expressed in HEK293 cells to Ki for displacement of [3H]epibatidine from rat cerebral cortex membrane alpha4beta2* nAChR. The class given is cell-based. The gist of the method: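 [3H]-epibatidine competition binding on native rat cerebral cortex membranes (α4β2*) and on membranes of HEK cells transiently transfected with human α3β4. Kd and Ki came from three saturation and three competition experiments each, fitted by nonlinear least squares (LIGAND) with F test. The ratio is α3β4 Ki divided by α4β2 Ki.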

For assay [4], the target named is Neuronal acetylcholine receptor; alpha4/beta2 (Rattus norvegicus, UniProt P09483+P12390). Put plainly: Displacement of [3H](-)cytisine from rat whole brain alpha4beta2 nAChR.
Sequence of Neuronal acetylcholine receptor; alpha4/beta2 (Rattus norvegicus, UniProt P09483+P12390) (P09483 whole entry): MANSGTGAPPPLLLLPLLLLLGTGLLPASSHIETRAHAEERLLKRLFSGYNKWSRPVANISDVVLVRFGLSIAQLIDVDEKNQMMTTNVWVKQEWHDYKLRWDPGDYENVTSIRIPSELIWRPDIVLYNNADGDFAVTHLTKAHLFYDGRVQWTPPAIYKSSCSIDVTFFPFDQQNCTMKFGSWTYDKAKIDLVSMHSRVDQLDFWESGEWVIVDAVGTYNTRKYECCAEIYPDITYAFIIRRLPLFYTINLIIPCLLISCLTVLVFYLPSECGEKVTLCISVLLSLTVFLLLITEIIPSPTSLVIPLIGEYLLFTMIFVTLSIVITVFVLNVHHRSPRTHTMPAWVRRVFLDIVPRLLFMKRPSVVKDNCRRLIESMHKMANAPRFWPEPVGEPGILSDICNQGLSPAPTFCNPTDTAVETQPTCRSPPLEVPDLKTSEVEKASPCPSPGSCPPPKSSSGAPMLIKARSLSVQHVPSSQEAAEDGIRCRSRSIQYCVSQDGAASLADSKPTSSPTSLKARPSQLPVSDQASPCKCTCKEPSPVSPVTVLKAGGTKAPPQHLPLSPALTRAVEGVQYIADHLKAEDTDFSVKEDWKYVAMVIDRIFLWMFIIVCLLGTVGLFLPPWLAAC
Sequence of Neuronal acetylcholine receptor; alpha4/beta2 (Rattus norvegicus, UniProt P09483+P12390) (P12390 whole entry): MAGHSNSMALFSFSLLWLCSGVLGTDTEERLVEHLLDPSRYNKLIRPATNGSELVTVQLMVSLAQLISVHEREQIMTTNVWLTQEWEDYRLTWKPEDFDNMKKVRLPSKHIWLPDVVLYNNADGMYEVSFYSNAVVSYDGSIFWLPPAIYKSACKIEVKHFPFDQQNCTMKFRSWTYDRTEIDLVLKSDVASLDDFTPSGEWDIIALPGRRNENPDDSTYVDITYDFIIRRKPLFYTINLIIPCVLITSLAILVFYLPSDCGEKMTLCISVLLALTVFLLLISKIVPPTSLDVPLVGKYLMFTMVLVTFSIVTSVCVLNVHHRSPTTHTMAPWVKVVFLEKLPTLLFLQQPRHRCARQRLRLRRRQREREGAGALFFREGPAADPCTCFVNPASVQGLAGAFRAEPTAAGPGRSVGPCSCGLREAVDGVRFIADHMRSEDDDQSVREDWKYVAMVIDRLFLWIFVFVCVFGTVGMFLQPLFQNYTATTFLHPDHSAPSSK
The target of assay [5] is T1, Neuronal acetylcholine receptor; alpha3/beta4 (Homo sapiens, UniProt P30926+P32297). The assay is described as follows: Displacement of [3H]epibatidine from human alpha3beta4 nAChR expressed in HEK293 cells pretreated for 5 mins followed by [3H]epibatidine addition after overnight incubation by beta counter. The class given is cell-based. Put shortly:
as §1

Assay [6] addresses T1, Neuronal acetylcholine receptor; alpha3/beta4. Put plainly: Antagonist activity at human alpha3beta4 nAChR expressed in GH4CL cells by whole-cell patch clamp method. The class given is cell-based. In general terms: The patch-clamp technique gives a direct electrical read-out from membranes.
For assay [7], the target named is T2, Neuronal acetylcholine receptor; alpha4/beta2 (Homo sapiens, UniProt P17787+P43681). Put plainly: Antagonist activity at human alpha4beta2 nAChR expressed in GH4CL cells by whole-cell patch clamp method. The class given is cell-based.
T2 sequence (P17787 whole entry): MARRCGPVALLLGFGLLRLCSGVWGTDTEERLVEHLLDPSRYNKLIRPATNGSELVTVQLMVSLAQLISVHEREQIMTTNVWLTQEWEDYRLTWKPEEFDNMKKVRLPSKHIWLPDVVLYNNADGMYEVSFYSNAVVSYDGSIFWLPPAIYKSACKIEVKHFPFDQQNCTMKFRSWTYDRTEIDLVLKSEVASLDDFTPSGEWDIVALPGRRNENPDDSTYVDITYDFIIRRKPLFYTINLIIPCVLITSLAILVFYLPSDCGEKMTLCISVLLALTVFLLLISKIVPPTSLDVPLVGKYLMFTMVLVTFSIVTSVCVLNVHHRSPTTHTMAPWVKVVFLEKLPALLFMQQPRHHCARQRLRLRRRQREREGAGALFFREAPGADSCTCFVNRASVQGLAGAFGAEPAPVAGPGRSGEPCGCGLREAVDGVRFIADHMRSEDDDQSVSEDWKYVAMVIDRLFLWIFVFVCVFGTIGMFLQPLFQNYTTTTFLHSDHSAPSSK
T2 sequence (P43681 whole entry): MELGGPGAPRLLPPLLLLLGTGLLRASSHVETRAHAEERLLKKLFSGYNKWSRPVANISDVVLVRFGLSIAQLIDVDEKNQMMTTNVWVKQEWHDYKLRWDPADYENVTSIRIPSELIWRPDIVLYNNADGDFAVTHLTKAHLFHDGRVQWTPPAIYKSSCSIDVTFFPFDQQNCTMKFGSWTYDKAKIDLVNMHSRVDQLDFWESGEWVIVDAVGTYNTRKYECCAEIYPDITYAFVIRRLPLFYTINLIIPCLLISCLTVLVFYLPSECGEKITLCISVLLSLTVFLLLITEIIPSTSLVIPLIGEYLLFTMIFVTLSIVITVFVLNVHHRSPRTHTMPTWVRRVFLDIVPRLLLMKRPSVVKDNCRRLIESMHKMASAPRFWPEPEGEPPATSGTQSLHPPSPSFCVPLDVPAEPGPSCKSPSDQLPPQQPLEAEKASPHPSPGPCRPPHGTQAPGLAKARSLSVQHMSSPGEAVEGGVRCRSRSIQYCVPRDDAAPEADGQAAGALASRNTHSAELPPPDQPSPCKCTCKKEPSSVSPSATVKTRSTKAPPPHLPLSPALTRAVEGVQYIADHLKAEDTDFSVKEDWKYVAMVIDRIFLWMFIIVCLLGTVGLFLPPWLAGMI
In assay [8] the target is T2, Neuronal acetylcholine receptor; alpha4/beta2. Put plainly: Partial agonist activity at human alpha4beta2 nAChR expressed in GH4CL cells by whole-cell patch clamp method. The class given is cell-based. The gist of the method: (§2)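 Human receptor transiently transfected into GH4C1 pituitary cells. Agonist concentrations applied in sequence. Peak currents normalized to the 1 mM ACh response on the same cell. Fitted to a Hill equation, I = Imax([C]^nH/(EC50^nH+[C]^nH)), to give EC50, Imax and Hill coefficient.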

For assay [9], the target named is T1, Neuronal acetylcholine receptor; alpha3/beta4. Put plainly: Partial agonist activity at human alpha3beta4 nAChR expressed in GH4CL cells by whole-cell patch clamp method. It is filed as cell-based. The gist of the method: as §2
Assay [10] has as its target T2, Neuronal acetylcholine receptor; alpha4/beta2. The assay is described as follows: Partial agonist activity at human alpha4beta2 nAChR expressed in GH4CL cells by whole-cell patch clamp method relative to acetylcholine. The class given is cell-based. The gist of the method:
as §2

T1 sequence (P30926 whole entry): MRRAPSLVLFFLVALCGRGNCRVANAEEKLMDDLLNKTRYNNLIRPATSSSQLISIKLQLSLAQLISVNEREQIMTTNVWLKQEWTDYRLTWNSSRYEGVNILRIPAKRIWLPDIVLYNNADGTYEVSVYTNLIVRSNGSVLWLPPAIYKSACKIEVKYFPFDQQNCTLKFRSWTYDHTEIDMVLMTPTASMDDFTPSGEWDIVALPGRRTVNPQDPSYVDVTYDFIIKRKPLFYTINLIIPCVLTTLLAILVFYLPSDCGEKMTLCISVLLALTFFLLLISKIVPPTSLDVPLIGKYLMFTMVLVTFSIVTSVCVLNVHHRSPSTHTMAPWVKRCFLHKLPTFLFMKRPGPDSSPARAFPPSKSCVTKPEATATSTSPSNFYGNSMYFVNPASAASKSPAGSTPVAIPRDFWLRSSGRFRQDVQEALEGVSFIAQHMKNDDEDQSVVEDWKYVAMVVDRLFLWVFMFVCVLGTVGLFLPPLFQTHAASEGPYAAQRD
T1 sequence (P32297 whole entry): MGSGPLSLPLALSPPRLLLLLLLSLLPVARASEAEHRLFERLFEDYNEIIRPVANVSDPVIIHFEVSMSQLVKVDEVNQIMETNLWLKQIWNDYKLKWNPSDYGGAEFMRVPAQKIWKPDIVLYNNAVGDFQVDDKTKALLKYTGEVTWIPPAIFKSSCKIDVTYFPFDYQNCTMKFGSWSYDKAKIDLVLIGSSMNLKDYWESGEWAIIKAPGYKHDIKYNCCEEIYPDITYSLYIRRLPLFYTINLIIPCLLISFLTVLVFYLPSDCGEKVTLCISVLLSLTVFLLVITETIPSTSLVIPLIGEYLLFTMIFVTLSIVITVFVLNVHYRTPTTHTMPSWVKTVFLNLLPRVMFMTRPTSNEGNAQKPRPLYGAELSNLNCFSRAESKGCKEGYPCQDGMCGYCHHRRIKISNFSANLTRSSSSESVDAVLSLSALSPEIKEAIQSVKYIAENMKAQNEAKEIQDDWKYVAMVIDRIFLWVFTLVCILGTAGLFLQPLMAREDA

Take `C[C@@H](Oc1cccc(O)c1)[C@@H]1CCCN1C`: the Ki (usually the dissociation constant of the complex between target and ligand, obtained from inhibition or displacement) in assay [1] worked out at 0.011 µM; in assay [2], 0.057 µM. Besides, the Ratio Ki was 5 in the assay filed under Rattus norvegicus and 23 in assay [3].

In turn, `CN1CCC[C@H]1c1cc2ccccc2o1` yielded a Ki in assay [4] of 0.16 µM.

Take `CN1CCC[C@H]1[C@H]1COc2ccncc2O1`: the Ki in assay [1] was found to be 3.6 µM; in assay [5], 8.9 µM.

With `COc1ccc(O)cc1OC[C@@H]1CCCN1C`, the Ki in [1] turned out to be 0.019 µM; in assay [2], 1.15 µM. For the same compound, the Ratio Ki in the assay filed under Rattus norvegicus was 60; in [3], 14.

Regarding `CN1CCC[C@H]1[C@@H]1COc2ccncc2O1`, the values for the Ki in assay [1] and in assay [5] were 1.64 µM and 5.8 µM, respectively.

As for `CN1CCC[C@H]1[C@@H]1COc2ccccc2O1`, the Ki is 0.26 µM in assay [1], 21 µM in assay [2] and 1.2 µM in [5]. Also, the IC50 (in general, the concentration at which inhibition is half-maximal) in assay [6] was 2.78 to 2.8 µM; in assay [7], 5.36 to 5.4 µM. The result in assay [8] and in assay [9] was inactive. Also, the Ratio Ki turned out to be 81 in the assay listed under Rattus norvegicus and 5 in [3].

As to `CN1CCC[C@H]1[C@H]1COc2cccnc2O1`, the Ki in assay [1] is 30 µM; in assay [2], 12 µM.

As for `CN1CCC[C@H]1[C@H]1COc2ncccc2O1`, the figures for the Ki in [1], in [2] and in [5] were 30.4 µM, greater than 10 µM and 22 µM, respectively.

Consider `CN1CCC[C@H]1[C@@H]1COc2ncccc2O1`, for which the Ki in assay [1] was found to be 0.41 µM; in [2], 89 µM; in assay [5] it was 16.2 µM. In assay [10], the %max came out at 24.2%. In assay [8], a half-maximal effect (EC50) was put at 10.1 µM. Moreover, the Ratio Ki in the assay filed under Rattus norvegicus stood at 215; in assay [3] it was 39.

As to `CN1CCC[C@H]1[C@H]1COc2ccc(O)cc2O1`, the Ki is 0.012 µM in [1], 0.43 µM in assay [2] and 0.31 µM in assay [5]. Moreover, the Ratio Ki came out at 36 in the assay filed under Rattus norvegicus and 26 in [3].

In the case of `CN1CCC[C@H]1[C@H]1COc2ccccc2O1`, the Ki in assay [1] was 0.47 µM; in assay [2], 14.6 µM; in assay [5], 8.2 µM.

As to `CN1CCC[C@H]1[C@@H]1COc2cccnc2O1`, the figures for the Ki in assay [1] and in assay [2] were 43 µM and 24 µM, respectively.
